Data from ChEMBL document CHEMBL1125064, “Synthesis and antiviral activity of (S)-9-[4-hydroxy-3-(phosphonomethoxy)butyl]guanine” (1990).
Values after ≈ are worked out from the molar mass of the structure shown.

Experiments:
Assay type in all cases: functional
[1] = tested on: Vero; assay: Antiviral activity against herpesvirus vero cells in tissue culture; conditions: Chlorocebus sabaeus, read-out: ID50 (the source's name)
[2] = Antiviral activity against herpesvirus […] cells in tissue culture; conditions: Homo sapiens; read-out: ID50 (the source's name)
[3] = tested on: Human alphaherpesvirus 2; assay: Antiviral activity against herpesvirus HSV-2 in G strain in tissue culture in Vero cells; conditions: Human alphaherpesvirus 2, Vero; read-out: ID50 (the source's name)
In short: (§1)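 HSV-1 strain BWS or HSV-2 strain G plaque-reduction assay in Vero cells; ID50 reported in µg/mL.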

[4] = tested on: Human alphaherpesvirus 1; assay: Antiviral activity against herpesvirus HSV-1 in BWS strain in Vero cells; conditions: Human alphaherpesvirus 1, Vero; read-out: ID50 (the source's name); in short: as §1
[5] = tested on: Human betaherpesvirus 5; assay: Antiviral activity against herpesvirus HCMV in AD-169 strain in […] cells; conditions: read-out: ID50 (the source's name)
In short: (§2)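 HCMV strain AD-169 plaque-reduction assay in MRC-5 cells (human lung fibroblasts); ID50 reported in µg/mL.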

[6] = tested on: Human betaherpesvirus 5; assay: Antiviral activity against herpesvirus HCMV in AD-169 strain in tissue culture.; conditions: read-out: ID50 (the source's name); in short: as §2
[7] = tested on: Vero; assay: Antiviral activity against herpesvirus vero cells in tissue culture.; conditions: Chlorocebus sabaeus, read-out: ID50 (the source's name)
[8] = tested on: Human alphaherpesvirus 1; assay: Antiviral activity against herpesvirus HSV-1 in BWS strain in tissue culture.; conditions: read-out: ID50 (the source's name); in short: as §1
[9] = tested on: Human alphaherpesvirus 2; assay: Antiviral activity against herpesvirus HSV-2 in G strain in tissue culture.; conditions: read-out: ID50 (the source's name); in short: as §1
[10] = Antiviral activity against herpesvirus […] cells in tissue culture.; conditions: Homo sapiens; read-out: ID50 (the source's name)

Compound | IC50 [1] [µg/mL] | IC50 [2] [µg/mL] | IC50 [3] [µg/mL] | IC50 [4] [µg/mL] | IC50 [5] [µg/mL] | IC50 [6] [µg/mL] | IC50 [7] [µg/mL] | IC50 [8] [µg/mL] | IC50 [9] [µg/mL] | IC50 [10] [µg/mL]
Nc1ncnc2c1ncn2CC[C@@H](CO)OCP(=O)(O)O | > 100 | > 100 | > 100 | > 100 | > 100 | – | – | – | – | –
Nc1nc2c(ncn2COC(CO)CO)c(=O)[nH]1 [GANCICLOVIR] | – | – | – | – | – | 5 (≈ 19.6 µM) | > 100 | 0.2 (≈ 0.784 µM) | 1.6 (≈ 6.27 µM) | > 100
Nc1nc(O)c2ncn(CC[C@@H](CO)OCP(=O)(O)O)c2n1 | > 100 | 10 (≈ 30 µM) | 97 (≈ 291 µM) | > 100 | 1 (≈ 3 µM) | – | – | – | – | –
Nc1ccn(CC[C@@H](CO)OCP(=O)(O)O)c(=O)n1 | > 100 | > 100 | > 100 | > 100 | > 100 | – | – | – | – | –
